Screens from PubChem.
SENP1 inh: blocks the human SENP1 SUMO protease catalytic domain; Q9P0U3; recombinant SENP1 catalytic domain, CyPet-SUMO1-YPet FRET cleavage; inhibition, % at 10 µM; hit rate 0.21% among 360,000;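 active = inhibition at least 30% at 10 µM, raw YFP signal under a set limit, fluorescence ratio 0.5 to 1.5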
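Assay system – human recombinant His6-tagged SENP1 catalytic domain enzyme · Input – SENP1 enzyme, 20 pM final · Buffer or medium – Tris pH 8 buffer plus EDTA, NaCl, BME, BSA, NP40, catalase · Schedule – 50 min reaction at room temperature · Technique – FRET read of cyan and yellow fluorescence · Control set – no-enzyme wells low, DMSO-plus-enzyme wells high control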
PfM18AAP inh: PfM18AAP enzyme inhibition. recombinant PfM18AAP, H-Glu-NHMec fluorogenic cleavage. hit rate 1.2% among 290,000. inhibition, % at 7.35 µM;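 active = inhibition above the campaign mean inhibition over all tested compounds plus 3 SD, cut at about 28% in these data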
CTSL1 counter: blocks F. hepatica cathepsin L1 in PFM18AAP counter-screen | recombinant F. hepatica cathepsin L1, Z-Leu-Arg-MCA fluorescence | inhibition, % at 5.96 µM | hit rate 0.49% among 300,000 | AID 1906;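 active = inhibition above the mean of all tested compounds plus 3 SD, set per screening campaign, cut at about 17% in these data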
FXN GAA850 act: increases GAA850 frataxin promoter reporter activity; HEK293 lucGAA850 FXN promoter luciferase reporter, 24 h; percent of 10 µM SAHA response; activation, % at 6 µM; hit rate 0.56% among 360,000; AID 540364;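 active = activation above the average of all compounds screened plus 3 SD, cutoff fixed separately per campaign, cut at about 7.5% in these data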
AHR activator: activators of human aryl hydrocarbon receptor; P35869; AHR-responsive luciferase reporter cells, luminescence; activation, % at 5 µM; hit rate 2.5% among 320,000; in the data active = activation above about 47%
HDAC3 inhib: blocks human histone deacetylase 3. O15379. recombinant HDAC3, fluorogenic peptide/trypsin coupled, fluorescence. inhibition, % at 8.3 µM. hit rate 0.15% among 320,000. AID 2718; in the data active = inhibition above about 26%, passing the limit was not always enough; inconclusive = no clear call, values can overlap the other calls
AHR act confirm: human AHR activation, confirmation. activation, % at 9 µM. AID 2845. shares compounds with AHR activator. hit rate 87% among 2,300. human cells, AHR-responsive luciferase reporter, luminescence; in the data active = activation above about 49%;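 note: HepG2 hepatoma cells carrying a DRE-driven firefly luciferase reporter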
PXR counter: activates human PXR in AHR activator counter-screen. shares compounds with AHR activator. activation, % at 11.6 µM. cell-based PXR reporter, luciferase luminescence. hit rate 88% among 2,300; in the data active = activation above about 11%;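 note: human hepatoma DPX-2 cells expressing full-length human PXR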
Target sequence (O75469 whole entry, looked up): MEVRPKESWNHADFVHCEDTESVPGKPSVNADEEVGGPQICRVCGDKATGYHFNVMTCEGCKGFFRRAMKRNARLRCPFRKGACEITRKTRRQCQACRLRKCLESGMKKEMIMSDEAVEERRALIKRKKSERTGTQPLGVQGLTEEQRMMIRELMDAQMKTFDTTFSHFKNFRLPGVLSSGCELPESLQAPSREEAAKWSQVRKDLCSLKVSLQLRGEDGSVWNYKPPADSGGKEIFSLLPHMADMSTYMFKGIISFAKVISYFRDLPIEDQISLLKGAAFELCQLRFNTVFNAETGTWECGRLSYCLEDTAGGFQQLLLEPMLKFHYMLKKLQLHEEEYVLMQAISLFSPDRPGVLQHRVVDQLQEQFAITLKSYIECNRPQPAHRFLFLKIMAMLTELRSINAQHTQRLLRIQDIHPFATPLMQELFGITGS
A number is an active result; . = inactive; ? = inconclusive; / = no result given; + = active, no number. Shown are actives, neighbours in structure and some others; about 4.2% of the full set was active somewhere.

SMILES | SENP1 inh | PfM18AAP inh | CTSL1 counter | FXN GAA850 act | AHR activator | HDAC3 inhib | AHR act confirm | PXR counter
Cc1cc(C)c2c(c1)SC1=NC(c3ccccc3)(C(F)(F)F)NC(=O)N12 (centres undefined) | . | . | . | . | 91 | . | 66 | 21
O=C(N/N=C/c1c[nH]c2ccccc12)c1cc(-c2ccc3ccccc3c2)n[nH]1 | . | . | . | . | 145 | . | 53 | 12
Fc1ccc(-n2nnc(-c3cccnc3Cl)n2)cc1 | . | . | . | . | 79 | . | 69 | 19
Fc1ccccc1CNc1nc(-c2cccnc2)nc2ccccc12 | . | . | . | . | 85 | . | . | 103
FC(F)(F)c1cc(-c2ccccc2)nc(NCc2cccnc2)n1 | . | . | . | . | 90 | . | . | 43
CCn1c2ccccc2c2cc(NC(=O)CSc3nnnn3-c3ccccc3)ccc21 | . | . | . | . | 82 | . | 133 | +
FC(F)(F)c1cnc(N2CCCN(C(=S)Nc3ccccc3)CC2)c(Cl)c1 | . | . | . | . | . | . | / | /
Cc1[nH]n(C(N)=S)c(=O)c1N=Nc1cccc(Cl)c1 | . | . | . | . | 114 | . | 115 | 13
C[C@H](CO)N1C[C@H](C)[C@@H](CN(C)C(=O)Nc2cc(F)ccc2F)Oc2ncc(-c3cccc(F)c3)cc2C1=O | . | / | / | . | / | / | / | /
Cc1ccc(S(=O)(=O)NC(=O)N(CCC#N)Cc2ccccc2)cc1 | . | . | . | . | . | . | / | /
C(=N\Nc1nc2ccccc2[nH]1)/c1ccccn1 | . | . | / | . | / | / | / | /
Cc1nc(NCCc2ccc(F)cc2)c(C#N)c(C)c1[N+](=O)[O-] | . | . | . | . | 108 | . | 113 | 24
CCOC(=O)[C@@H]1[C@H]2COc3ccc(Br)cc3[C@H]2N2C(=O)N(c3ccc(F)cc3)C(=O)[C@@]12C | . | . | . | . | . | . | / | /
N/C(=N\c1nc2ccccc2o1)NC(=O)c1ccccc1F | . | . | . | . | 104 | . | 167 | 15
CC(C)NC(=O)C1(C)CN(S(C)(=O)=O)CC(=O)N1CCc1ccccc1 (centres undefined) | . | / | / | / | / | / | / | /
COc1ccccc1/C=C1\C(=O)Nc2ccccc21 | . | . | / | . | / | . | / | /
CC(=O)c1c(C)[nH]c(C(=O)Nc2cccc(S(=O)(=O)N3CCOCC3)c2)c1C | . | . | . | . | 100 | . | 78 | 34
CCNC(=O)O/N=C(\C)c1sc(-c2ccc(Cl)cc2)nc1C | . | . | . | . | 135 | ? | 135 | 17
CC(C)(C)N1C(=O)[C@H]2[C@@H](c3ccc(Br)cc3)N3C(=O)N(c4cccc(F)c4)C(=O)[C@@]3(Cc3ccccc3)[C@H]2C1=O | . | / | . | . | . | . | / | /
Cc1[nH]c2ccccc2c1C(=O)CSc1ccccc1 | . | . | . | . | 101 | . | 93 | 72
CN1C[C@@H]2[C@@H]3C(=O)N(C)C(=O)[C@@H]3[C@](C)(C1=O)N2C(=O)c1ccc(F)cc1 | . | / | / | . | / | / | / | /
COC(=O)c1[nH]c2ccc(Br)cc2c1NC(=O)CN1CCN(C2CCCCC2)CC1 | . | . | . | . | . | . | / | /
S=c1[nH]ncn1/N=C/c1ccc(Br)cc1 | . | . | . | . | . | . | / | /
CCCCNC(=O)c1sc2ncnc(N3CCc4ccccc4C3)c2c1C | . | . | . | . | 99 | . | 102 | 24
CC1(C2CC2)NC(=O)N(CC(=O)Nc2ccccc2C#N)C1=O (centres undefined) | . | / | / | . | / | / | / | /
SMILES | SENP1 inh | PfM18AAP inh | CTSL1 counter | FXN GAA850 act | AHR activator | HDAC3 inhib | AHR act confirm | PXR counter
CCOc1ccc(/C=C2/Sc3ccc(C(=O)N4CCN(C(=O)c5ccco5)CC4)cc3N(C)C2=O)cc1OC | / | . | . | / | . | . | / | /
COc1ccc(NC(=O)C(=O)NCc2ccncc2)c(OC)c1 | . | . | . | . | . | . | / | /
Cc1cccc(N2CCN(C(=O)c3c(-c4ccccc4Cl)noc3C)CC2)c1C | . | . | . | . | . | . | / | /
O=C(O)CN1C(=O)/C(=C\c2ccccc2OCc2ccc(Cl)cc2Cl)SC1=S | . | . | . | . | 82 | . | 59 | 29
O=C(CCC1CCCC1)NNC(=O)c1cccc(Cl)c1 | . | . | . | . | . | . | / | /
O=C(NC1CC1)C1=C[C@H](c2ccc(C(F)(F)F)cc2)C[C@H](OCCCCO)O1 | . | / | . | . | 100 | . | . | 14
O=C(NC(=Nc1nc2ccccc2o1)NC(=O)c1ccccc1)c1ccccc1 | . | . | . | . | . | . | / | /
Nc1nc(-c2ccccc2)nc2sc3c(c12)CCCC3 | . | . | . | . | 92 | . | 89 | 54
